Marks after values point to notes of the source that are not given here.
Columns and labels:
CYP3A4 = CYP3A4 (Homo sapiens, UniProt P08684); assay: In vitro metabolism studies; assay type: in vitro ADME
CYP2C19 = CYP2C19 (Homo sapiens, UniProt P33261); assay: In vitro metabolism studies; assay type: in vitro ADME
[1] = Plasma pharmacokinetics, study INCB 54329-101; assay type: in vivo, human
How it was run: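 Plasma PK used noncompartmental analysis in patients given ≥1 dose with ≥1 PK sample. Oral dosing was 15–30 mg QD or 15–25 mg BID, continuous or intermittent; the first 3 patients also received a single 5-mg PK dose at day 0. Steady-state oral clearance (CLss/F) and terminal half-life are reported as mean with SD.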

advanced malignancies [2] = assay: Objective response assessment, study INCB 54329-101; assay type: in vivo, human
How it was run: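 Open-label phase 1/2 monotherapy study in adults (≥18 y) with relapsed/refractory advanced malignancies and ECOG ≤1. Oral dosing was 15–30 mg QD or 15–25 mg BID, continuous or intermittent (5/2, 4/3, 7/7 days on/off), in 21-day cycles. Part 2 used intrapatient titration from 20 mg BID. Response was assessed with malignancy-specific criteria in patients with ≥1 dose, measurable/evaluable baseline disease and ≥1 post-baseline assessment.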

[3] = test system: patients with advanced malignancies; assay: Safety and tolerability, phase 1/2 study INCB 54329-101; assay type: in vivo; details: for TRAEs (any): all treatment groups; for TRAE thrombocytopenia: incl. platelet counts decreased
[4] = test system: coagulation factor VII (Factor VII); assay: Olink multiplex proximity extension assay of patient plasma; assay type: in vivo, human; details: cycle 1 day 8
How it was run: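 Plasma from 80 patients dosed orally at 8, 12 or 16 mg QD was collected at baseline (cycle 1 day 1) and on treatment (cycle 1 day 8, cycle 2 day 1, cycle 4 day 1). About 1,012 proteins were profiled by multiplex proximity extension assay. Factor VII is expressed as fold-change versus baseline.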

[5] = Effect of a high-fat meal on PK of INCB057643; assay type: in vivo, human
How it was run: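 Steady-state plasma PK was compared within 12 patients, each dosed orally once daily in the fasted state and with a high-fat meal. Parameters (Tmax, Cmax, AUCtau) came from noncompartmental analysis. The fed/fasted ratio of geometric means is reported with its 90% CI.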

[6] = Plasma pharmacokinetics, study INCB 57643-101; assay type: in vivo, human; details: for half-life: human, plasma
How it was run: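 Plasma PK used noncompartmental analysis in patients given ≥1 dose with ≥1 PK sample, dosed orally at 8, 12 or 16 mg QD continuously. Steady-state oral clearance (CLss/F) and terminal half-life are reported as mean with SD.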

advanced malignancies [7] = assay: Objective response assessment, study INCB 57643-101; assay type: in vivo, human; details: for reduction in spleen size by manual palpation: one MF patient
How it was run: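 Open-label phase 1/2 study in adults (≥18 y) with relapsed/refractory advanced malignancies. Oral dosing was 8–16 mg QD, continuous, as monotherapy (escalation; expansion at 12 mg QD) or from 8 mg QD combined with standard-of-care agents, in 21- or 28-day cycles. Response was assessed with malignancy-specific criteria in patients with ≥1 dose, measurable/evaluable baseline disease and ≥1 post-baseline assessment.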

[8] = test system: patients with advanced malignancies; assay: Safety and tolerability, phase 1/2 study INCB 57643-101; assay type: in vivo; details: for TRAEs (any): all treatment groups; for TRAE thrombocytopenia: incl. platelet counts decreased
[9] = test system: patients with advanced solid tumors; details: 36 patients with advanced solid tumors; cited from earlier work
[10] = Part 2 TGA, 12 mg QD, 86 patients
[11] = Part 3, 8 mg QD in combination with SOC agents, 13 patients

Chain of CYP3A4 (P08684 whole entry): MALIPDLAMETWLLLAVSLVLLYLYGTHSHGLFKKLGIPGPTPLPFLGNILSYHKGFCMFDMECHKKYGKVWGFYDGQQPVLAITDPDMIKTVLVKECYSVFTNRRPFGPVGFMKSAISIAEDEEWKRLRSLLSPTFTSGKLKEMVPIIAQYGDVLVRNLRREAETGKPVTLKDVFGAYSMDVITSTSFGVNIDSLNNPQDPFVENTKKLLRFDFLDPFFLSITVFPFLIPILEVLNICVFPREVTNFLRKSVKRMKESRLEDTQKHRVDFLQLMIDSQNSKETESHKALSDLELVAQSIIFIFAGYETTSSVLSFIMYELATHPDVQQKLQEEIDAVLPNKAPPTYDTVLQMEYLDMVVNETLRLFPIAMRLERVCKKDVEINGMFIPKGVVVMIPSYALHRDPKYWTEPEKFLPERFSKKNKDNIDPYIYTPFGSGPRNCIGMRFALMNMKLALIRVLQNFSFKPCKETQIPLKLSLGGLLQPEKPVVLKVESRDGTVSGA
Chain of CYP2C19 (P33261 whole entry): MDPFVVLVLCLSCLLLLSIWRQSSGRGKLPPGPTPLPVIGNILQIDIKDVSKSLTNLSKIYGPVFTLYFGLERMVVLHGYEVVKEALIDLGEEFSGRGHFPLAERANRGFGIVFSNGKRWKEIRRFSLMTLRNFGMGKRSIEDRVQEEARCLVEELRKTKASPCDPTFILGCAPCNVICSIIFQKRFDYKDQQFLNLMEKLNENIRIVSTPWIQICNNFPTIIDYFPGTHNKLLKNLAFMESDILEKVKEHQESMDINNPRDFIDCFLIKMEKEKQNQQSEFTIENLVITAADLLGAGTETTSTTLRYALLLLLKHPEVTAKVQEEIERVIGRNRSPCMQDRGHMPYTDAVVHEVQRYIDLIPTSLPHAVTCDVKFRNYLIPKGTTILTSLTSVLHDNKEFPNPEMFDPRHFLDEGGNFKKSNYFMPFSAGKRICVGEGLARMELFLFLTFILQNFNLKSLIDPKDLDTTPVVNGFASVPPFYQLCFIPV

## Cc1noc(C)c1-c1ccc2[nH]c(=O)n3c2c1OC[C@@H]3c1ccccn1 [INCB054329]
CYP3A4
  metabolism by CYP3A4: metabolized
CYP2C19
  metabolism by CYP2C19: metabolized
[1]; as summarised in discussion
  half-life: < 5 h
[1]; overall, oral dosing, patients
  oral clearance CLss/F, mean [SD]: 95.5 [135] L/h
  terminal elimination half-life t1/2, mean [SD]: 2.24 [2.03] hours
Advanced malignancies [2]; 69 patients
  confirmed clinical response: none and no confirmed clinical responses
Advanced malignancies [2]; all with solid tumors
  patients with stable disease as best response: Twenty-one
Advanced malignancies [2]; in vivo
  patients who maintained SD for ≥6 months: 4 patients
Advanced malignancies [2]; n = 69
  discontinuation, primary reason disease progression: 53 (77) n (%)
[3]; 69 enrolled patients
  patients with ≥1 any grade TRAE: 78%
[3]; Part 1 TGA
  MTD per protocol: not reached
[3]; Part 1 TGA, both grade 4 thrombocytopenia at 30 mg QD and 22.5 mg BID
  DLTs: 2 DLTs
[3]; Part 1 TGB, 20 mg BID
  DLTs: No DLTs
[3]; Part 1 TGB, due to grade 3 hyperglycemia
  TRAEs leading to dose interruptions: 2 patients
[3]; Part 2 dose titration
  tolerability of the 20 mg BID starting dose: not tolerated
[3]; Part 2 dose titration, 20 mg BID start, 11 patients
  patients requiring dose interruption due to TRAEs: 45%
[3]; any grade
  incidence of TRAE anemia: 10%
  incidence of TRAE decreased appetite: 26%
  incidence of TRAE fatigue: 29%
  incidence of TRAE nausea: 35%
  incidence of TRAE thrombocytopenia: 33%
  incidence of TRAE vomiting: 10%
[3]; any grade, n = 69
  TRAEs (any): 54 (78) n (%)
  TRAE anemia: 7 (10) n (%)
  TRAE decreased appetite: 18 (26) n (%)
  TRAE diarrhea: 12 (17) n (%)
  TRAE dysgeusia: 9 (13) n (%)
  TRAE fatigue: 20 (29) n (%)
  TRAE hyperglycemia: 3 (4)^c n (%)
  TRAE nausea: 24 (35) n (%)
  TRAE vomiting: 7 (10) n (%)
  TRAE thrombocytopenia: 23 (33) n (%)
[3]; grade ≥3
  incidence of TRAE AST increased: 4%
  incidence of TRAE anemia: 6%
  incidence of TRAE hyperglycemia: 3%
  incidence of TRAE neutropenia: 6%
[3]; grade ≥3, n = 69
  TRAEs (any): 16 (23) n (%)
  TRAE anemia: 4 (6) n (%)
  TRAE decreased appetite: 0 (0) n (%)
  TRAE diarrhea: 0 (0) n (%)
  TRAE dysgeusia: 0 (0) n (%)
  TRAE fatigue: 0 (0) n (%)
  TRAE hyperglycemia: 2 (3) n (%)
  TRAE nausea: 1 (1) n (%)
  TRAE vomiting: 1 (1) n (%)
  TRAE thrombocytopenia: 9 (13) n (%)
[3]; in vivo
  deaths deemed treatment-related: none
[3]; n = 69
  discontinuation, primary reason adverse event: 2 (3) n (%)
  discontinuation, primary reason death: 1 (1) n (%)
[3]; overall
  TRAEs leading to dose interruptions: 29%
  TRAEs leading to dose reductions: 7%
  dose interruptions due to thrombocytopenia: 17%
  patients who discontinued treatment due to TRAEs: 4%
  serious TRAE anemia: 2 patients
  serious TRAE thrombocytopenia: 4 patients
[3]; overall, n = 69
  patients experiencing serious TRAEs: 7 patients

## CN1C(=O)C(C)(C)Oc2c(-c3cn(C)c(=O)c4[nH]ccc34)cc(S(C)(=O)=O)cc21 [INCB057643]
[4]; 8 mg
  Factor VII mean [SEM] fold decrease vs. baseline: −0.32 [0.10]
[4]; 12 mg
  Factor VII mean [SEM] fold decrease vs. baseline: −0.53 [0.14]
[4]; 16 mg
  Factor VII mean [SEM] fold decrease vs. baseline: −0.53 [0.33]
[5]; 90% CI 0.78–1.01
  fed vs. fasted geometric mean ratio of Cmax: 0.89
[5]; 90% CI 0.99–1.29
  fed vs. fasted geometric mean ratio of AUCtau: 1.13
[5]; fed vs fasted
  increase of geometric mean AUCtau by high-fat meal: 13%
  lowering of geometric mean Cmax by high-fat meal: 11%
[6]; oral
  half-life: ~10 h
[6]; po
  half-life: 11.1 h
[6]; overall, oral dosing, patients
  oral clearance CLss/F, mean [SD]: 11.1 [4.97] L/h
Advanced malignancies [7]; 134 patients
  patients with objective responses: 6 patients
Advanced malignancies [7]; all with solid tumors
  patients who maintained SD for ≥6 months: 6 patients
Advanced malignancies [7]; follicular lymphoma patient, 8 mg QD, ongoing at data cutoff
  duration of complete response: > 2 years
Advanced malignancies [7]; in vivo
  patients with SD as best response: Twenty-seven
  patients with progressive disease as best response: Forty-one
Advanced malignancies [7]; n = 134
  discontinuation, primary reason disease progression: 76 (57) n (%)
Advanced malignancies [7]; 8 mg QD + ruxolitinib
  reduction in spleen size by manual palpation: 77%
Advanced malignancies [7]; 12 mg QD monotherapy
  reduction in spleen size by manual palpation: 92.5%
[8]; 16 mg QD cohort, cycles 1 and 2
  patients requiring dose interruptions and/or reductions due to AEs: 50%
[8]; 134 enrolled patients
  patients with ≥1 any grade TRAE: 86%
[8]; Part 1 TGA
  tolerability of the 16 mg QD dose: not tolerated
[8]; Part 1 TGA, grade 3 increased INR, 16 mg QD cohort of 8 patients
  DLTs: 1 DLT
[8]; Part 2 TGA, 12 mg QD
  TRAEs leading to dose interruptions: 35%
  TRAEs leading to dose reductions: 11%
[8]; [10]
  patients with a grade 3/4 TRAE: 36%
  patients with a serious TRAE: 13%
[8]; Part 2 TGB, 12 mg QD, 5 patients
  patients with a grade 3/4 TRAE: 40%
[8]; Part 2 TGB, 12 mg QD, febrile neutropenia and thrombocytopenia
  patients requiring dose interruption: 20%
[8]; [11]
  TRAEs leading to dose interruptions: 6 patients
  TRAEs leading to dose reductions: 4 patients
[8]; any grade
  incidence of TRAE anemia: 14%
  incidence of TRAE decreased appetite: 22%
  incidence of TRAE diarrhea: 16%
  incidence of TRAE dysgeusia: 16%
  incidence of TRAE fatigue: 30%
  incidence of TRAE hyperglycemia: 13%
  incidence of TRAE nausea: 30%
  incidence of TRAE thrombocytopenia: 32%
  incidence of TRAE vomiting: 16%
  patients with treatment-related INR increased events: Seven
[8]; any grade, n = 134
  TRAEs (any): 115 (86) n (%)
  TRAE anemia: 19 (14) n (%)
  TRAE decreased appetite: 30 (22) n (%)
  TRAE diarrhea: 21 (16) n (%)
  TRAE dysgeusia: 22 (16) n (%)
  TRAE fatigue: 40 (30) n (%)
  TRAE hyperglycemia: 18 (13) n (%)
  TRAE nausea: 40 (30) n (%)
  TRAE vomiting: 21 (16) n (%)
  TRAE thrombocytopenia: 43 (32) n (%)
[8]; at 16 mg QD
  MTD per protocol definition: not reached
[8]; grade ≥3
  incidence of TRAE INR increased: 2%
  incidence of TRAE anemia: 10%
  incidence of TRAE dehydration: 2%
  incidence of TRAE diarrhea: 2%
  incidence of TRAE hyperglycemia: 3%
  incidence of TRAE hyponatremia: 2%
  incidence of TRAE nausea: 2%
  incidence of TRAE syncope: 2%
  incidence of TRAE vomiting: 2%
[8]; grade ≥3, n = 134
  TRAEs (any): 48 (36) n (%)
  TRAE anemia: 14 (10) n (%)
  TRAE decreased appetite: 0 (0) n (%)
  TRAE diarrhea: 2 (2) n (%)
  TRAE dysgeusia: 0 (0) n (%)
  TRAE fatigue: 1 (1) n (%)
  TRAE hyperglycemia: 4 (3) n (%)
  TRAE nausea: 2 (2) n (%)
  TRAE vomiting: 2 (2) n (%)
  TRAE thrombocytopenia: 24 (18) n (%)
[8]; human, in vivo
  deaths deemed related to treatment: 2 deaths
  deaths during the study: 17 deaths
[8]; n = 134
  discontinuation, primary reason adverse event: 20 (15) n (%)
  discontinuation, primary reason death: 9 (7) n (%)
[8]; overall
  patients requiring dose reductions: 11%
  patients who discontinued treatment due to TRAEs: 11%

## Cc1noc(C)c1-c1cnc2c(-c3ccc(C(=O)O)cc3)cn([C@@H](C)c3ccccn3)c2c1 [PLX51107]
[9]
  INR increase, patients: 17%

— article PMC7528620 (Clinical cancer research : an official journal of the …, 2019)
